Legend:
Type in all cases: functional
[1] = tested on: MDA-MB-231; experiment: Growth inhibition of human MDA-MB-231 cells at 1 uM after 96 hrs by MTT assay; design: scale not given: the % may be the effect or the level left
[2] = tested on: M14; experiment: Growth inhibition of human M14 cells at 1 uM after 96 hrs by MTT assay; design: scale not given: the % may be the effect or the level left
[3] = tested on: HT-29; experiment: Growth inhibition of human HT-29 cells at 10 uM after 96 hrs by MTT assay; design: scale not given: the % may be the effect or the level left
[4] = tested on: HOP-92; experiment: Growth inhibition of human HOP92 cells at 1 nM after 96 hrs by MTT assay; design: scale not given: the % may be the effect or the level left
[5] = tested on: NCI/ADR-RES; experiment: Growth inhibition of human NCI/ADR-RES cells after 96 hrs by MTT assay
How it was run: (§1)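 Run in the NCI 60 human tumour cell line panel as a five-dose assay. GI50 and LC50 were reported for each cell line.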

[6] = tested on: BT-549; experiment: Growth inhibition of human BT549 cells at 1 uM after 96 hrs by MTT assay; design: scale not given: the % may be the effect or the level left
[7] = tested on: SK-MEL-28; experiment: Growth inhibition of human SK-MEL-28 cells at 1 uM after 96 hrs by MTT assay; design: scale not given: the % may be the effect or the level left
[8] = tested on: SK-MEL-28; experiment: Growth inhibition of human SK-MEL-28 cells after 96 hrs by MTT assay; conditions: SK-MEL-28, 96 h
How it was run: (§2)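 Tested in the NCI 60-cell-line panel in five-dose format; GI50 and LC50 values reported for each cell line.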

[9] = tested on: SR; experiment: Growth inhibition of human SR cells at 10 nM after 96 hrs by MTT assay; design: scale not given: the % may be the effect or the level left
[10] = tested on: CAKI-1; experiment: Growth inhibition of human Caki1 cells at 10 uM after 96 hrs by MTT assay; design: scale not given: the % may be the effect or the level left
[11] = tested on: SNB-19; experiment: Growth inhibition of human SNB19 cells at 100 nM after 96 hrs by MTT assay; design: scale not given: the % may be the effect or the level left
[12] = tested on: MDA-MB-435; experiment: Growth inhibition of human MDA-MB-435 cells at 1 uM after 96 hrs by MTT assay; design: scale not given: the % may be the effect or the level left
[13] = tested on: HCT-116; experiment: Growth inhibition of human HCT116 cells at 100 nM after 96 hrs by MTT assay; design: scale not given: the % may be the effect or the level left
[14] = tested on: LOX IMVI; experiment: Growth inhibition of human LOXIMVI cells at 100 nM after 96 hrs by MTT assay; design: scale not given: the % may be the effect or the level left
[15] = tested on: NCI-H322M; experiment: Growth inhibition of human NCI-H322M cells after 96 hrs by MTT assay; how it was run: as §1
[16] = tested on: SF-539; experiment: Growth inhibition of human SF539 cells at 10 nM after 96 hrs by MTT assay; design: scale not given: the % may be the effect or the level left
[17] = tested on: Malme-3M; experiment: Growth inhibition of human MALME-3M cells at 100 nM after 96 hrs by MTT assay; design: scale not given: the % may be the effect or the level left
[18] = tested on: HOP-92; experiment: Growth inhibition of human HOP92 cells at 100 nM after 96 hrs by MTT assay; design: scale not given: the % may be the effect or the level left
[19] = tested on: EKVX; experiment: Growth inhibition of human EKVX cells after 96 hrs by MTT assay; how it was run: as §1
[20] = tested on: ACHN; experiment: Growth inhibition of human ACHN cells at 10 uM after 96 hrs by MTT assay; design: scale not given: the % may be the effect or the level left
[21] = tested on: A498; experiment: Growth inhibition of human A498 cells at 100 nM after 96 hrs by MTT assay; design: scale not given: the % may be the effect or the level left
[22] = tested on: HCC 2998; experiment: Growth inhibition of human HCC2998 cells at 1 nM after 96 hrs by MTT assay; design: scale not given: the % may be the effect or the level left
[23] = tested on: NCI-H226; experiment: Growth inhibition of human NCI-H226 cells at 1 nM after 96 hrs by MTT assay; design: scale not given: the % may be the effect or the level left
[24] = tested on: SF-268; experiment: Growth inhibition of human SF268 cells at 1 uM after 96 hrs by MTT assay; design: scale not given: the % may be the effect or the level left
[25] = tested on: OVCAR-4; experiment: Growth inhibition of human OVCAR4 cells at 1 uM after 96 hrs by MTT assay; design: scale not given: the % may be the effect or the level left
[26] = tested on: SF-295; experiment: Growth inhibition of human SF295 cells at 10 nM after 96 hrs by MTT assay; design: scale not given: the % may be the effect or the level left
[27] = tested on: TK-10; experiment: Growth inhibition of human TK10 cells at 1 nM after 96 hrs by MTT assay; design: scale not given: the % may be the effect or the level left
[28] = tested on: SNB-19; experiment: Growth inhibition of human SNB19 cells at 1 uM after 96 hrs by MTT assay; design: scale not given: the % may be the effect or the level left
[29] = tested on: A549; experiment: Growth inhibition of human A549 cells at 1 nM after 96 hrs by MTT assay; design: scale not given: the % may be the effect or the level left
[30] = tested on: HCT-116; experiment: Growth inhibition of human HCT116 cells after 96 hrs by MTT assay; conditions: HCT-116, 96 h; how it was run: as §1
[31] = tested on: NCI-H522; experiment: Growth inhibition of human NCI-H522 cells at 100 nM after 96 hrs by MTT assay; design: scale not given: the % may be the effect or the level left
[32] = tested on: SK-MEL-5; experiment: Growth inhibition of human SK-MEL-5 cells at 10 uM after 96 hrs by MTT assay; design: scale not given: the % may be the effect or the level left
[33] = tested on: T47D; experiment: Growth inhibition of human T47D cells at 10 uM after 96 hrs by MTT assay; design: scale not given: the % may be the effect or the level left
[34] = tested on: MDA-MB-231; experiment: Growth inhibition of human MDA-MB-231 cells at 1 nM after 96 hrs by MTT assay; design: scale not given: the % may be the effect or the level left
[35] = tested on: SN12C; experiment: Growth inhibition of human SN12C cells at 10 nM after 96 hrs by MTT assay; design: scale not given: the % may be the effect or the level left
[36] = tested on: 786-0; experiment: Growth inhibition of human 786-0 cells at 1 nM after 96 hrs by MTT assay; design: scale not given: the % may be the effect or the level left
[37] = tested on: KM12; experiment: Growth inhibition of human KM12 cells at 1 nM after 96 hrs by MTT assay; design: scale not given: the % may be the effect or the level left
[38] = tested on: KM12; experiment: Growth inhibition of human KM12 cells at 10 nM after 96 hrs by MTT assay; design: scale not given: the % may be the effect or the level left
[39] = tested on: SF-268; experiment: Growth inhibition of human SF268 cells after 96 hrs by MTT assay; conditions: SF-268, 96 h; how it was run: as §2
[40] = tested on: NCI-H226; experiment: Growth inhibition of human NCI-H226 cells at 1 uM after 96 hrs by MTT assay; design: scale not given: the % may be the effect or the level left
[41] = tested on: OVCAR-4; experiment: Growth inhibition of human OVCAR4 cells after 96 hrs by MTT assay; conditions: OVCAR-4, 96 h; how it was run: as §2
[42] = read-out: LC50 (the source's name)
[43] = read-out: Log10GI50 (converted)
[44] = read-out: Log10LC50 (converted)

In the case of `C=C(C)[C@H]1CC=C(C)C2=CO[C@@H](c3ccccc3F)[C@@H]21`, the Activity [1] is reported as 43%, the Activity [2] is reported as 43% and the Activity [3] is reported as 89.53%. It also gave an Activity [4] of 88%, a GI50 ([5]; read-out: GI50) of 3.67 µM and a CC50 [5, 42] of 56.1 µM. For the same compound, the GI50 [5, 43] was 3.63 µM, the CC50 [5, 44] was 56.2 µM and the TGI ([5]; read-out: Log10TGI (converted)) was 17.8 µM. For the same compound, the TGI ([5]; read-out: TGI) was 17.9 µM, the Activity [6] was -6% and the Activity [7] was 53%. The GI50 ([8]; read-out: GI50) was 10.5 µM, the CC50 [8, 42] was 47.1 µM and the GI50 [8, 43] was 10.5 µM. The CC50 [8, 44] was 46.8 µM, the TGI ([8]; read-out: Log10TGI (converted)) was 22.4 µM and the TGI ([8]; read-out: TGI) was 22.2 µM. The Activity [9] was 81%, the Activity [10] was -25% and the Activity [11] was 88%. The Activity [12] was 4%, the Activity [13] was 82% and the Activity [14] was 79%. The GI50 ([15]; read-out: GI50) was 9.5 µM, the CC50 [15, 42] was 54.6 µM and the GI50 [15, 43] was 9.55 µM. It also gave a CC50 [15, 44] of 55 µM, a TGI ([15]; read-out: Log10TGI (converted)) of 23.4 µM and a TGI ([15]; read-out: TGI) of 23.2 µM. It also gave an Activity [16] of 90%, an Activity [17] of 74% and an Activity [18] of 43%. It also gave a GI50 ([19]; read-out: GI50) of 3.37 µM, a CC50 [19, 42] of 80.3 µM and a GI50 [19, 43] of 3.39 µM. It also gave a CC50 [19, 44] of 79.4 µM, a TGI ([19]; read-out: Log10TGI (converted)) of 19.5 µM and a TGI ([19]; read-out: TGI) of 19.4 µM. The Activity [20] was 93.56%, the Activity [21] was 88% and the Activity [22] was 86%. The Activity [23] was 96%, the Activity [24] was 43% and the Activity [25] was 33%. For the same compound, the Activity [26] was 92%, the Activity [27] was 84% and the Activity [28] was 54%. For the same compound, the Activity [29] was 93%, the GI50 ([30]; read-out: GI50) was 3 µM and the CC50 [30, 42] was 36.9 µM. It also gave a GI50 [30, 43] of 3.02 µM, a CC50 [30, 44] of 37.2 µM and a TGI ([30]; read-out: Log10TGI (converted)) of 13.5 µM. The TGI ([30]; read-out: TGI) was 13.6 µM, the Activity [31] was 71% and the Activity [32] was 84.67%. For the same compound, the Activity [33] was 56.11%, the Activity [34] was 101% and the Activity [35] was 87%. It also gave an Activity [36] of 99%, an Activity [37] of 95% and an Activity [38] of 93%. The GI50 ([39]; read-out: GI50) was 6.95 µM, the CC50 [39, 42] was 62.9 µM and the GI50 [39, 43] was 6.92 µM. For the same compound, the CC50 [39, 44] was 63.1 µM, the TGI ([39]; read-out: Log10TGI (converted)) was 23.4 µM and the TGI ([39]; read-out: TGI) was 23.4 µM. The Activity [40] was 32%, the GI50 ([41]; read-out: GI50) was 4.1 µM and the CC50 [41, 42] was 86.6 µM. It also gave a GI50 [41, 43] of 4.07 µM, a CC50 [41, 44] of 87.1 µM and a TGI ([41]; read-out: Log10TGI (converted)) of 24 µM. For the same compound, the TGI ([41]; read-out: TGI) was 23.7 µM.

— ChEMBL document CHEMBL1153726, “Synthesis and anticancer activity of sclerophytin-inspired hydroisobenzofurans” (Bioorg Med Chem Lett, 2009)
